The record followed here is ChEMBL document CHEMBL4811271, “Computer-aided design of 1,4-naphthoquinone-based inhibitors targeting cruzain and rhodesain cysteine proteases” (Bioorg Med Chem, 2021).

Molecules are shown by their SMILES. pIC50, pKi: −log10 of the molar value. Activity calls are given as the source filed them. The calls are words filed in the database; no cut-off is given here.

Test [1] concerns the target Cruzipain (Trypanosoma cruzi) (UniProt P25779). The test is described as follows: Inhibition of recombinant Trypanosoma cruzi cruzain at 100 uM using Z-FR-AMC as substrate preincubated for 10 mins followed by substrate addition measured for 5 mins by fluorimetric analysis relative to control. A digest of the protocol: (§1)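 Recombinant enzyme (cruzain expressed in-house; rhodesain donated) at 0.5 nM in 0.1 M sodium acetate pH 5.5 with 1 mM DTT and 0.01% Triton X-100. Compound pre-incubated with enzyme 10 min, then 2.5 µM Z-FR-AMC added. Fluorescence followed 5 min. Activity taken from initial rates against DMSO control, E64 as positive control. Screen at 100 µM. IC50 from ≥8 concentrations by nonlinear regression. Two independent experiments in triplicate.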

The target of test [2] is Cruzipain (Trypanosoma cruzi, UniProt P25779). Description: Inhibition of recombinant Trypanosoma cruzi cruzain using Z-FR-AMC as substrate preincubated for 10 mins followed by substrate addition measured for 5 mins by fluorimetric analysis relative to control. The method, boiled down:
as §1

Test [3] has as its target Rhodesain (Trypanosoma brucei rhodesiense) (UniProt Q95PM0). Description: Inhibition of recombinant Trypanosoma brucei rhodesain at 100 uM using Z-FR-AMC as substrate preincubated for 10 mins followed by substrate addition measured for 5 mins by fluorimetric analysis relative to control. The method, boiled down: as §1
For test [4], the target named is T1, Rhodesain (Trypanosoma brucei rhodesiense, UniProt Q95PM0). Description: Inhibition of recombinant Trypanosoma brucei rhodesain using Z-FR-AMC as substrate preincubated for 10 mins followed by substrate addition measured for 5 mins by fluorimetric analysis relative to control. A digest of the protocol: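 Recombinant rhodesain (0.5 nM) in 0.1 M sodium acetate pH 5.5 with 1 mM DTT and 0.01% Triton X-100, pre-incubated with compound for 10 min before adding 2.5 µM Z-FR-AMC. Fluorescence monitored 5 min. Initial rates compared with DMSO control. Screen at 100 µM; IC50 determined for compounds above 70% inhibition, from at least 8 concentrations, two independent experiments in triplicate.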
T1 sequence (Q95PM0 whole entry): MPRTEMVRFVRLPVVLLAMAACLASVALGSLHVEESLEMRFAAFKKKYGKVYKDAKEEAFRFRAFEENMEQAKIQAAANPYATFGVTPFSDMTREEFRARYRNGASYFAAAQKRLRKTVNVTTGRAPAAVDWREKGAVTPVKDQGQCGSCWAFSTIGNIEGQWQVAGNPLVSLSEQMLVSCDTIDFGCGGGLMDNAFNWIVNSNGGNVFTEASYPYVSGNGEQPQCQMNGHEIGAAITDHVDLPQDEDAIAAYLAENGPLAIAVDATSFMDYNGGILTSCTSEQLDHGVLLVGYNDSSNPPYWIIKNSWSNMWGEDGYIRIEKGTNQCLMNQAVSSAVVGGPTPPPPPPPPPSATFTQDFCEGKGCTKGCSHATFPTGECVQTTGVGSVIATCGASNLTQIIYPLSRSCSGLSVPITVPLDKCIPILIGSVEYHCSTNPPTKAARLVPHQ

For test [5], the target named is Rhodesain (Trypanosoma brucei rhodesiense) (UniProt Q95PM0). Description: Inhibition of recombinant Trypanosoma brucei rhodesain at 100 uM using Z-FR-AMC as substrate by fluorimetric analysis relative to control. The method, boiled down:
as §1

For test [6], the target named is T1, Rhodesain. Description: Inhibition of recombinant Trypanosoma brucei rhodesain using Z-FR-AMC as substrate by fluorimetric analysis relative to control. The method, boiled down:
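Rhodesain (recombinant, gift) 0.5 nM in 0.1 M sodium acetate pH 5.5 with 1 mM DTT and 0.01% Triton X-100. Z-FR-AMC substrate 2.5 µM, read by fluorescence over 5 min. Activity from initial rates versus DMSO control, with E64 as positive control. Two independent experiments in triplicate. IC50 from at least 8 concentrations by nonlinear regression.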

In test [7] the target is Rhodesain (Trypanosoma brucei rhodesiense) (UniProt Q95PM0). Description: Reversible inhibition of recombinant Trypanosoma brucei rhodesain using Z-FR-AMC as substrate measured for 30 mins by fluorimetric analysis. A digest of the protocol:
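Rhodesain at 100-fold final assay concentration incubated 30 min with compound at 10-fold its IC50. The mixture was then diluted 100-fold into buffer with 2.5 µM Z-FR-AMC, giving standard enzyme level and 0.1× IC50. AMC release was monitored continuously for 30 min and compared with vehicle control. E-64 served as irreversible reference.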

Test [8] shares this target. The test is described as follows: Inhibition of recombinant Trypanosoma brucei rhodesain at 100 uM using Z-FR-AMC as substrate by fluorimetric analysis. The settings on record: TDE = time-dependent effect. A digest of the protocol: as §1
Test [9] deals with Vero. Description: Cytotoxicity against African green monkey Vero cells measured after 24 hrs. In kind it is functional. The settings on record: Chlorocebus sabaeus.
Test [10] has as its system Trypanosoma cruzi. Description: Antitrypanosomal activity against Trypanosoma cruzi Dm28c assessed as live parasite count measured after 72 hrs by optical microscopy. To be noted: read-out: LD50 (the source's name). In kind it is functional.
Test [11] concerns the target T1, Rhodesain. The test is described as follows: Binding affinity to Trypanosoma brucei rhodesain. The method, boiled down:
as §1

For test [12], the target named is Rhodesain (Trypanosoma brucei rhodesiense) (UniProt Q95PM0). The test is described as follows: Inhibition of recombinant Trypanosoma brucei rhodesain at 0.1 uM using Z-FR-AMC as substrate by fluorimetric analysis relative to control.
Sequence of Rhodesain (Trypanosoma brucei rhodesiense) (Q95PM0 1-450): as the sequence (Q95PM0 whole entry) above
The target is the same in test [13]. The test is described as follows: Inhibition of recombinant Trypanosoma brucei rhodesain at 0.1 uM using Z-FR-AMC as substrate preincubated for 10 mins followed by substrate addition by fluorimetric analysis relative to control.

Sequence of Cruzipain (P25779 whole entry): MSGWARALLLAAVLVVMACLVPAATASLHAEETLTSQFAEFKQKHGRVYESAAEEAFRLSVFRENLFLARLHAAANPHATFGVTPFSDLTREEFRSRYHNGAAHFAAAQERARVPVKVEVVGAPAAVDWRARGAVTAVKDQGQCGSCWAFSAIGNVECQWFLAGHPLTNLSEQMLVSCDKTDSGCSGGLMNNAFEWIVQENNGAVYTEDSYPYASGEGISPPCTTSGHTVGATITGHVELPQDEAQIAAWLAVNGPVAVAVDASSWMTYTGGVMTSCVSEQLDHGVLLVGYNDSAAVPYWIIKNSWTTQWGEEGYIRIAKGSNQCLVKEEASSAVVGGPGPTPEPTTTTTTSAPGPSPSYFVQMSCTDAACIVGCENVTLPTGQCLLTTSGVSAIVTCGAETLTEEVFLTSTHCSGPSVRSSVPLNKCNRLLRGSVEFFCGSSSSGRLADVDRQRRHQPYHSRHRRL
Sequence of Cruzipain (Trypanosoma cruzi) (P25779 123-467 limits assumed): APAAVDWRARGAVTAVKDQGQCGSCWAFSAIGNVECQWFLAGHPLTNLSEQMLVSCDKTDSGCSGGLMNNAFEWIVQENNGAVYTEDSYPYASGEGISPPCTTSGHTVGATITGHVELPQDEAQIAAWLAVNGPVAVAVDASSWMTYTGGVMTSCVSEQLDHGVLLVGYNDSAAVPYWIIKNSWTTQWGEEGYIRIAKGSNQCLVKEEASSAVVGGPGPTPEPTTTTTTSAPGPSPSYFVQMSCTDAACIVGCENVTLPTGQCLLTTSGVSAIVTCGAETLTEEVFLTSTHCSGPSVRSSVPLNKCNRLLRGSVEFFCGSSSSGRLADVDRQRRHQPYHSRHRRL

As to `CC(C)=CCC1=C(O)c2ccccc2/C(=N/NC(N)=S)C1=O`, the values for the inhibition in [1], in test [3] and in test [5] were 83%, 82% and 79%, respectively. The values for the pIC50 in [2], in [4] and in test [6] were 4.47, 4.55 and 4.18, respectively. For the same compound, the inhibition entry in [7] is “Active”.
`CC(C)=CCC1=C(O)c2ccccc2/C(=N/NC(=O)c2ccncc2)C1=O`: the values for the inhibition in test [1], in test [3] and in [5] were 76%, 87% and 73%, respectively. The pIC50 in test [2] was 4.48; in [4] it was 4.70; in test [6], 4.54. Moreover, the inhibition entry in [7] is “Active”.
`O=C(NNC1=CC(=O)c2ccccc2C1=O)c1ccncc1`: the inhibition in test [1] and in test [3] was 37% in each case.
Consider `COC1=CC(=O)c2ccccc2C1=O`, for which the inhibition in test [1] came to 32%; in test [3], 27%.
The like results for `CC(NC1=CC(=O)c2ccccc2C1=O)c1ccccc1` (stereo not given) were, in that order, 26% and 23%.
Turning to `Cc1cc(NS(=O)(=O)c2ccc(NC3=CC(=O)c4ccccc4C3=O)cc2)no1`, the inhibition was found to be 6% in test [1] and 1% in test [3].
`O=C1C=C(O)C(=O)c2ccccc21` [LAWSONE]: the inhibition is 58% in [1], 77% in [3], 27% in test [5] and “Tde” in test [8]. For the same compound, the pIC50 is 4.48 in test [4] and less than 4.00 in test [6]. The inhibition result in test [7] is “Active”.
Turning to `CC(C)=CCC1=C(O)C(=O)c2ccccc2C1=O` [LAPACHOL], the inhibition is 35% in test [1], 70% in test [3], 18% in test [5] and “Tde” in test [8]. Moreover, the pIC50 is 4.24 in [4] and less than 4.00 in test [6]. In addition, the inhibition result in [7] was “Active”.
`O=C1C=C(Nc2ccc(S(=O)(=O)Nc3ccccn3)cc2)C(=O)c2ccccc21`: the inhibition in test [1] was 95%; in test [3], 93%; in test [5], 48%; in test [8], “Tde”. Also, the negative-log IC50 (pIC50) in test [2] is 5.20; in test [4], 5.74; in test [6], 4.52. Further, the inhibition result in [7] is “Active”.
Take `CC1(C)CCC2=C(O1)C1(CO1)c1ccccc1C2=O` (stereo not given): the CC50 in test [9] is more than 50 µM. The LC50 in test [10] is less than 3.1 µM.
In the case of `O=C1C=C(Br)C(=O)c2ccccc21`, the results for the inhibition in [1] and in [3] were 51% and 50%, respectively.
In the same order, the values of `O=C1C=C(O)c2ccccc2/C1=N/NC(=O)c1ccncc1` are 66% and 52%.
For the compound `O=C1C=C(Nc2ccccc2)C(=O)c2ccccc21`, the inhibition turned out to be 48% in test [1] and 61% in test [3].
`CC(C)C[C@H](NC(=O)[C@H](Cc1ccccc1)NC1=C(C#N)C(=O)c2ccccc2C1=O)C(=O)O` showed a pKi in test [11] of 9.30.
In the case of `O=C1C(Cl)=C(Cl)C(=O)c2ccccc21`, the inhibition was 49% in [1] and 56% in [3].
Turning to `CC(C)C[C@H](NC(=O)[C@H]1O[C@@H]1C(=O)O)C(=O)NCCCCN=C(N)N` [E-64], the pIC50 in [2] is 7.70; in test [4], 8.51. For the same compound, the inhibition in [12] is 7%; in [13] it was 95%. For the same compound, in test [7], the inhibition entry was “Active”.

What is called inhibition is how much of the control response was suppressed. By pIC50 is commonly meant −log10 of the IC50, conventionally taken in molar units. One may read the CC50 as the concentration that lowers cell viability or growth by half. Broadly, the pKi is the Ki on a negative log10 scale, so that one unit is a factor of ten.
